Assay results: paper PMC7797712 (Medicinal Chemistry Research, 2021)
pEC50: −log10 of the molar value.

Experiments:
[1] = biological target: HBV core protein (Hepatitis B virus genotype D subtype ayw, UniProt P03146); experiment: Western blot assay of HBV core protein dephosphorylation in AML12HBV_DE11 cells; assay type: cell-based; conditions: 30 h, ENAN-34017 2 µM, Bay 41-4109 2 µM, entecavir 1 µM
How it was run: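 Controls: cells kept with tetracycline, or tetracycline-free and mock treated. Test cells tetracycline-free, treated 30 h, then lysed in LDS loading buffer and boiled 100 °C for 20 min. Run on 12% Bis-Tris gel in MOPS buffer, transferred to PVDF. Hyper-phosphorylated and dephosphorylated/hypophosphorylated core protein detected by western blot; β-actin loading control.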

[2] = system: cytoplasmic HBV-DNA replication in AML12HBV10 cells; experiment: Antiviral assay in AML12HBV10 cells; assay type: cell-based, hepatitis B virus; conditions: for Anti-HBV potency compared with 27 (58031), in words: SAR statement of the text
How it was run: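 AML12-derived mouse hepatocyte line carrying a tetracycline-inducible, envelope-deficient HBV genome; seeded at 2 × 10^4 cells/well in tetracycline-free medium. Next day, mock or twofold serial dilution (10 to 0.08 µM) for 48 h. Cells lysed in Tris-HCl pH 7.5/EDTA/NaCl/1% NP-40. Half the lysate NaOH-denatured, neutralised, dot-blotted and hybridised with 32P-labelled HBV minus-strand riboprobe. Phosphorimager quantification; EC50 = concentration reducing HBV DNA by 50%.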

[3] = system: AML12HBV10 cells; experiment: Cytotoxicity assay in AML12HBV10 cells; assay type: cell-based, mouse
How it was run: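 Cells treated in tetracycline-free medium, as in the antiviral assay, with twofold serial dilution from 50 to 1.56 µM for 48 h. Viability checked by microscopy and measured by MTT. CC50 = concentration reducing viability by 50%.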

[4] = system: HBV replication in HepDES19 cells; experiment: Antiviral assay in HepDES19 cells; assay type: cell-based; conditions: Hepatitis B virus, HepDES19, read-out: EC50, inhibition of HBV-DNA replication
How it was run: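 HepG2-derived line with a tetracycline-inducible, envelope-deficient HBV genome; seeded in 24-well plates and kept tetracycline-free for 2 days. Then mock or twofold serial dilution for a further 4 days. Cytoplasmic HBV core DNA extracted and measured by qPCR. EC50 from regression on biologically triplicate experiments, two independent experiments.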

Chain of HBV core protein (P03146 whole entry): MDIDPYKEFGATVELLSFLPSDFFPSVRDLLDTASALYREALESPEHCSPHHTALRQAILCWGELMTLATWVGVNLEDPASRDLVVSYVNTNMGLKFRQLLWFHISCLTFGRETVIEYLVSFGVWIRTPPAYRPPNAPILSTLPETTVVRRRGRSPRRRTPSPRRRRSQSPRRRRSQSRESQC

| Compound | Effect on Cp dephosphorylation [1] | Anti-HBV potency compared with 27 (58031), in words ([2]; AML12HBV10 cells) | other results |
| --- | --- | --- | --- |
| C=C1[C@H](CO)[C@@H](O)C[C@@H]1n1cnc2c(=O)[nH]c(N)nc21 [entecavir, reference compound] | did not affect Cp dephosphorylation |  |  |
| O=C1CC(CN2CCC(F)(F)CC2)N(C(=O)Nc2ccc(F)c(Cl)c2)CN1Cc1ccc(F)cc1F (stereo not shown) [Compound 46, N-(3-chloro-4-fluorophenyl)-3-(2,4-difluorobenzyl)-6-((4,4-difluoropiperidin-1-yl)methyl)-4-oxotetrahydropyrimidine-1(2H)-carboxamide] |  | deteriorated the potency |  |
| O=C1CC(Cc2cc(F)c(F)cc2F)N(C(=O)Nc2ccc(F)c(Cl)c2)CN1Cc1ccc(F)cc1F (stereo not shown) [Compound 45, N-(3-chloro-4-fluorophenyl)-3-(2,4-difluorobenzyl)-4-oxo-6-(2,4,5-trifluorobenzyl)tetrahydropyrimidine-1(2H)-carboxamide] |  | deteriorated the potency |  |
| O=C1CCN(C(=O)Nc2ccc(F)c(Cl)c2)CN1CC1CN(c2ccccc2)C(=O)O1 (stereo not shown) [Compound 33, N-(3-chloro-4-fluorophenyl)-4-oxo-3-((2-oxo-3-phenyloxazolidin-5-yl)methyl)tetrahydropyrimidine-1(2H)-carboxamide] |  | failed to improve the potencies |  |
| O=C1CCN(C(=O)Nc2ccc(F)c(Cl)c2)CN1Cc1ccc(F)cc1F [Compound 27, N-(3-chloro-4-fluorophenyl)-3-(2,4-difluorobenzyl)-4-oxotetrahydropyrimidine-1(2H)-carboxamide] | inhibited Cp dephosphorylation |  | Cytotoxicity at 50 μM [3]: no cytotoxicity; pEC50 [4]: 6.08; EC50 (50% inhibitory concentration of cytoplasmic HBV-DNA replication) ([2]; AML12HBV10 cells, 48 h treatment, dot-blot hybridization): submicromolar; Potency increase relative to 21 ([2]; AML12HBV10 cells, EC50 ratio): fourfold potency increase; pEC50 ([2]; Hepatitis B virus, AML12HBV10, 48 h, read-out: EC50 (50% inhibitory concentration of cytoplasmic HBV-DNA replication)): 6.28 |
